ChEMBL document CHEMBL2321750, “Structural permutation of potent cytotoxin, polytheonamide B: discovery of cytotoxic Peptide with altered activity” (ACS Med Chem Lett, 2013)
The source made the active and inactive calls. The calls are words filed in the database; no cut-off is given here.

Columns and labels:
P388 [1] = assay: Cytotoxicity against mouse P388 cells assessed as cell viability after 92 hrs by XTT assay; format: functional, cell-based; settings: P388, 92 h
P388 [2] = assay: Induction of H+/Na+ exchange activity in BCECF-loaded mouse P388 cells assessed as change in intracellular pH at 125 nM measured for 1.5 hrs by spectrofluorometric analysis; format: functional, cell-based
Outline: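 P388 mouse leukemia cells loaded with BCECF-AM, which intracellular esterases hydrolyse to trapped BCECF. Cells were suspended in pH 7.8 MOPS buffer with 130 mM NaCl to impose a Na+ gradient. Peptides added at 0 s at 125 nM; exposure 1.5 h. Fluorescence was converted to intracellular pH using a nigericin calibration curve.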

[3] = Induction of H+/Na+ exchange activity in pyranine-encapsulated large unilamellar vesicle of egg yolk phosphatidylcholine/cholesterol at 10 uM administered 60 secs measured for 10 mins by spectrofluorometric analysis; format: physicochemical; settings: 125 nM, in the assay text read “at 125 nM” for “at 10 uM”
Outline: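 Liposomes of EYPC/cholesterol 2:1 carrying encapsulated pyranine, prepared in HEPES buffer with 200 mM NaCl. pH gradient: 6.5 inside, 7.5 outside. Peptides added at 60 s. H+/Na+ exchange followed as pH-dependent pyranine fluorescence increase, normalized to maximal exchange induced by Triton X-100.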

Compound | IC50 (P388 [1]) [nM] | Activity (P388 [2]) | Activity [3]
CC[C@H](C)[C@H](NC(=O)[C@@H](CC(=O)NC)NC(=O)CNC(=O)[C@H](NC(=O)[C@@H](NC(=O)[C@@H](CC(=O)NC)NC(=O)[C@@H](NC(=O)[C@@H](CC(=O)NC)NC(=O)CNC(=O)CNC(=O)[C@H](C)NC(=O)[C@H](NC(=O)[C@H](CCC(=O)NC)NC(=O)[C@@H](CC(=O)NC)NC(=O)[C@@H](NC(=O)CNC(=O)[C@H](C)NC(=O)CNC(=O)[C@@H](NC(=O)[C@H](N)CC(=O)NC)C(C)(C)O)C(C)(C)C)C(C)(C)O)[C@@H](C)CC)C(C)(C)C)C(C)(C)O)C(=O)N[C@H](CC(=O)NC)C(=O)N[C@H](C(=O)N[C@H](CC(=O)NC)C(=O)N[C@@H](C)C(=O)N[C@H](CC(=O)NC)C(=O)N[C@H](C(=O)N[C@H](CO)C(=O)N[C@H](C(=O)N[C@H](CC(N)=O)C(=O)N[C@@H](Cc1cn(CCNS(=O)(=O)c2cccc3c(N(C)C)cccc23)nn1)C(=O)N[C@H](CC(N)=O)C(=O)N[C@@H](CCC(N)=O)C(=O)N[C@@H](C(=O)N[C@H](C(=O)O)[C@@H](C)O)[C@H](C)O)C(C)C)C(C)C)C(C)C | > 420 | – | –
CC[C@H](C)[C@H](NC(=O)[C@@H](CC(=O)NC)NC(=O)CNC(=O)[C@H](NC(=O)[C@@H](NC(=O)[C@@H](CC(=O)NC)NC(=O)[C@@H](NC(=O)[C@@H](CC(=O)NC)NC(=O)CNC(=O)CNC(=O)[C@H](C)NC(=O)[C@H](NC(=O)[C@@H](N)CCC(=O)NC)C(C)(C)O)[C@@H](C)CC)C(C)(C)C)C(C)(C)O)C(=O)N[C@H](CC(=O)NC)C(=O)N[C@H](C(=O)N[C@H](CC(=O)NC)C(=O)N[C@@H](C)C(=O)N[C@H](CC(=O)NC)C(=O)N[C@H](C(=O)N[C@H](CO)C(=O)N[C@H](C(=O)N[C@H](CC(N)=O)C(=O)N[C@@H](Cc1cn(CCNS(=O)(=O)c2cccc3c(N(C)C)cccc23)nn1)C(=O)N[C@H](CC(N)=O)C(=O)N[C@@H](CCC(N)=O)C(=O)N[C@@H](C(=O)N[C@H](C(=O)O)[C@@H](C)O)[C@H](C)O)C(C)C)C(C)C)C(C)C | > 420 | – | –
CC[C@H](C)[C@H](NC(=O)[C@@H](CC(=O)NC)NC(=O)CNC(=O)[C@H](NC(=O)[C@@H](NC(=O)[C@@H](CC(=O)NC)NC(=O)[C@@H](NC(=O)[C@@H](CC(=O)NC)NC(=O)CNC(=O)CNC(=O)[C@H](C)NC(=O)[C@H](NC(=O)[C@H](CCC(=O)NC)NC(=O)[C@@H](CC(=O)NC)NC(=O)[C@@H](NC(=O)CNC(=O)[C@H](C)NC(=O)CNC(=O)[C@@H](NC(=O)[C@@H](CC(=O)NC)NC(=O)[C@H](C)NC(=O)[C@H](N)C(C)(C)C)C(C)(C)O)C(C)(C)C)C(C)(C)O)[C@@H](C)CC)C(C)(C)C)C(C)(C)O)C(=O)N[C@H](CC(=O)NC)C(=O)N[C@H](C(=O)N[C@H](CC(=O)NC)C(=O)N[C@@H](C)C(=O)N[C@H](CC(=O)NC)C(=O)N[C@H](C(=O)N[C@H](CO)C(=O)N[C@H](C(=O)N[C@H](CC(N)=O)C(=O)N[C@@H](Cc1cn(CCNS(=O)(=O)c2cccc3c(N(C)C)cccc23)nn1)C(=O)N[C@H](CC(N)=O)C(=O)N[C@@H](CCC(N)=O)C(=O)N[C@@H](C(=O)N[C@H](C(=O)O)[C@@H](C)O)[C@H](C)O)C(C)C)C(C)C)C(C)C | 81 | – | –
CC[C@H](C)[C@H](NC(=O)[C@@H](CC(=O)NC)NC(=O)CNC(=O)[C@H](NC(=O)[C@@H](NC(=O)[C@@H](CC(=O)NC)NC(=O)[C@@H](NC(=O)[C@@H](CC(=O)NC)NC(=O)CNC(=O)CNC(=O)[C@H](C)NC(=O)[C@H](NC(=O)[C@H](CCC(=O)NC)NC(=O)[C@@H](CC(=O)NC)NC(=O)[C@@H](NC(=O)CNC(=O)[C@H](C)NC(=O)CNC(=O)[C@@H](NC(=O)[C@@H](CC(=O)NC)NC(=O)[C@H](C)NC(=O)[C@H](NC(=O)[C@H](C)N)C(C)(C)C)C(C)(C)O)C(C)(C)C)C(C)(C)O)[C@@H](C)CC)C(C)(C)C)C(C)(C)O)C(=O)N[C@H](CC(=O)NC)C(=O)N[C@H](C(=O)N[C@H](CC(=O)NC)C(=O)N[C@@H](C)C(=O)N[C@H](CC(=O)NC)C(=O)N[C@H](C(=O)N[C@H](CO)C(=O)N[C@H](C(=O)N[C@H](CC(N)=O)C(=O)N[C@@H](Cc1cn(CCNS(=O)(=O)c2cccc3c(N(C)C)cccc23)nn1)C(=O)N[C@H](CC(N)=O)C(=O)N[C@@H](CCC(N)=O)C(=O)N[C@@H](C(=O)N[C@H](C(=O)O)[C@@H](C)O)[C@H](C)O)C(C)C)C(C)C)C(C)C | 3.7 | inactive | Not Active
CC[C@H](C)[C@H](NC(=O)[C@@H](CC(=O)NC)NC(=O)CNC(=O)[C@H](NC(=O)[C@@H](NC(=O)[C@@H](CC(=O)NC)NC(=O)[C@@H](NC(=O)[C@@H](CC(=O)NC)NC(=O)CNC(=O)CNC(=O)[C@H](C)NC(=O)[C@H](NC(=O)[C@H](CCC(=O)NC)NC(=O)[C@@H](CC(=O)NC)NC(=O)[C@@H](NC(=O)CNC(=O)[C@H](C)NC(=O)CNC(=O)[C@@H](NC(=O)[C@@H](CC(=O)NC)NC(=O)[C@H](C)N)C(C)(C)O)C(C)(C)C)C(C)(C)O)[C@@H](C)CC)C(C)(C)C)C(C)(C)O)C(=O)N[C@H](CC(=O)NC)C(=O)N[C@H](C(=O)N[C@H](CC(=O)NC)C(=O)N[C@@H](C)C(=O)N[C@H](CC(=O)NC)C(=O)N[C@H](C(=O)N[C@H](CO)C(=O)N[C@H](C(=O)N[C@H](CC(N)=O)C(=O)N[C@@H](Cc1cn(CCNS(=O)(=O)c2cccc3c(N(C)C)cccc23)nn1)C(=O)N[C@H](CC(N)=O)C(=O)N[C@@H](CCC(N)=O)C(=O)N[C@@H](C(=O)N[C@H](C(=O)O)[C@@H](C)O)[C@H](C)O)C(C)C)C(C)C)C(C)C | 100 | – | –
CC[C@H](C)[C@H](NC(=O)[C@@H](CC(=O)NC)NC(=O)CNC(=O)[C@H](NC(=O)[C@@H](NC(=O)[C@@H](CC(=O)NC)NC(=O)[C@@H](NC(=O)[C@@H](CC(=O)NC)NC(=O)CNC(=O)CNC(=O)[C@H](C)NC(=O)[C@H](NC(=O)[C@H](CCC(=O)NC)NC(=O)[C@@H](CC(=O)NC)NC(=O)[C@@H](NC(=O)CNC(=O)[C@H](C)NC(=O)CN)C(C)(C)C)C(C)(C)O)[C@@H](C)CC)C(C)(C)C)C(C)(C)O)C(=O)N[C@H](CC(=O)NC)C(=O)N[C@H](C(=O)N[C@H](CC(=O)NC)C(=O)N[C@@H](C)C(=O)N[C@H](CC(=O)NC)C(=O)N[C@H](C(=O)N[C@H](CO)C(=O)N[C@H](C(=O)N[C@H](CC(N)=O)C(=O)N[C@@H](Cc1cn(CCNS(=O)(=O)c2cccc3c(N(C)C)cccc23)nn1)C(=O)N[C@H](CC(N)=O)C(=O)N[C@@H](CCC(N)=O)C(=O)N[C@@H](C(=O)N[C@H](C(=O)O)[C@@H](C)O)[C@H](C)O)C(C)C)C(C)C)C(C)C | > 450 | – | –
CC[C@H](C)[C@H](NC(=O)[C@@H](CC(=O)NC)NC(=O)CNC(=O)[C@H](NC(=O)[C@@H](NC(=O)[C@@H](CC(=O)NC)NC(=O)[C@@H](NC(=O)[C@@H](CC(=O)NC)NC(=O)CNC(=O)CNC(=O)[C@H](C)NC(=O)[C@H](NC(=O)[C@H](CCC(=O)NC)NC(=O)[C@@H](CC(=O)NC)NC(=O)[C@@H](NC(=O)CNC(=O)[C@H](C)NC(=O)CNC(=O)[C@@H](N)C(C)(C)O)C(C)(C)C)C(C)(C)O)[C@@H](C)CC)C(C)(C)C)C(C)(C)O)C(=O)N[C@H](CC(=O)NC)C(=O)N[C@H](C(=O)N[C@H](CC(=O)NC)C(=O)N[C@@H](C)C(=O)N[C@H](CC(=O)NC)C(=O)N[C@H](C(=O)N[C@H](CO)C(=O)N[C@H](C(=O)N[C@H](CC(N)=O)C(=O)N[C@@H](Cc1cn(CCNS(=O)(=O)c2cccc3c(N(C)C)cccc23)nn1)C(=O)N[C@H](CC(N)=O)C(=O)N[C@@H](CCC(N)=O)C(=O)N[C@@H](C(=O)N[C@H](C(=O)O)[C@@H](C)O)[C@H](C)O)C(C)C)C(C)C)C(C)C | 140 | – | –
CC[C@H](C)[C@H](NC(=O)[C@@H](CC(=O)NC)NC(=O)CNC(=O)[C@H](NC(=O)[C@@H](NC(=O)[C@@H](CC(=O)NC)NC(=O)[C@@H](NC(=O)[C@@H](CC(=O)NC)NC(=O)CNC(=O)CNC(=O)[C@H](C)NC(=O)[C@H](NC(=O)[C@H](CCC(=O)NC)NC(=O)[C@@H](CC(=O)NC)NC(=O)[C@@H](NC(=O)CN)C(C)(C)C)C(C)(C)O)[C@@H](C)CC)C(C)(C)C)C(C)(C)O)C(=O)N[C@H](CC(=O)NC)C(=O)N[C@H](C(=O)N[C@H](CC(=O)NC)C(=O)N[C@@H](C)C(=O)N[C@H](CC(=O)NC)C(=O)N[C@H](C(=O)N[C@H](CO)C(=O)N[C@H](C(=O)N[C@H](CC(N)=O)C(=O)N[C@@H](Cc1cn(CCNS(=O)(=O)c2cccc3c(N(C)C)cccc23)nn1)C(=O)N[C@H](CC(N)=O)C(=O)N[C@@H](CCC(N)=O)C(=O)N[C@@H](C(=O)N[C@H](C(=O)O)[C@@H](C)O)[C@H](C)O)C(C)C)C(C)C)C(C)C | > 410 | – | –
CC[C@H](C)[C@H](NC(=O)[C@@H](CC(=O)NC)NC(=O)CNC(=O)[C@H](NC(=O)[C@@H](NC(=O)[C@@H](CC(=O)NC)NC(=O)[C@@H](NC(=O)[C@@H](CC(=O)NC)NC(=O)CNC(=O)CNC(=O)[C@H](C)NC(=O)[C@H](NC(=O)[C@H](CCC(=O)NC)NC(=O)[C@H](N)CC(=O)NC)C(C)(C)O)[C@@H](C)CC)C(C)(C)C)C(C)(C)O)C(=O)N[C@H](CC(=O)NC)C(=O)N[C@H](C(=O)N[C@H](CC(=O)NC)C(=O)N[C@@H](C)C(=O)N[C@H](CC(=O)NC)C(=O)N[C@H](C(=O)N[C@H](CO)C(=O)N[C@H](C(=O)N[C@H](CC(N)=O)C(=O)N[C@@H](Cc1cn(CCNS(=O)(=O)c2cccc3c(N(C)C)cccc23)nn1)C(=O)N[C@H](CC(N)=O)C(=O)N[C@@H](CCC(N)=O)C(=O)N[C@@H](C(=O)N[C@H](C(=O)O)[C@@H](C)O)[C@H](C)O)C(C)C)C(C)C)C(C)C | > 250 | – | –
